Bioassay records: PubChem BioAssay, Johns Hopkins Ion Channel Center
RGS4 act = RGS4 potentiators or activators, primary screen, cell-based, HEK293 M3R inducible RGS4, calcium flux | carbachol calcium flux Fluo4; stronger effect = lower value | B-score at 10 µM | 0.92% of 310,000 active | AID 463111, 2010;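 active = B-score of the integrated calcium signal more than 4 SD below the library mean, with starting fluorescence not abnormally high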;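 also: negative B-score means reduced calcium response which marks RGS4 activation or potentiation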
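System: HEK293 FlpIn-TREx cells, stable M3R, doxycycline-inducible RGS4. Timing: overnight RGS4 induction, 30 min dye load 37 °C, 20 min compound RT. Also added: carbachol, ECmax concentration. Measured by: Fluo4 fluorescence kinetic imaging of calcium. Evaluation: integrated calcium ratio converted to B score.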
RGS4 block = RGS4 inhibitors, primary screen, cell-based, HEK293 M3R inducible RGS4, calcium flux; Regulator of G-protein signaling 4 (Homo sapiens), P49798; Fluo-4 calcium flux; stronger effect = higher value; triggered by carbachol at its EC20; B-score at 10 µM; 0.45% of 310,000 active; AID 463165, 2010;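 active = B-score, a plate-corrected calcium signal, over three deviations above library mean, with baseline fluorescence within five deviations of library mean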;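 also: RGS4 expression induced by doxycycline in cells with stable M3 receptor; B-score is computed from the integrated fluorescence ratio over baseline after carbachol; higher B-score means a larger calcium signal and so more RGS4 inhibition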
Target sequence (P49798 whole entry, looked up): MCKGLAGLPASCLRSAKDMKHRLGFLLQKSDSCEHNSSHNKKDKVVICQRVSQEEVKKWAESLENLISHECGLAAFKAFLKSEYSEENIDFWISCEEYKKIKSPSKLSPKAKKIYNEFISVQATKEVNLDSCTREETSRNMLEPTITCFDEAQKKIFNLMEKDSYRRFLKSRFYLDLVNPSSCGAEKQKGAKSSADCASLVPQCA
MrgX1 antag = antagonists of human MrgX1 receptor, primary screen, HEK293 cells, Fluo-4 calcium flux | 1.3% of 310,000 active | B-score at 10 µM | Mas-related G-protein coupled receptor member X1 (Homo sapiens), Q96LB2 | BAM8-22 antagonism; stronger effect = lower value | AID 588676, 2011;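 active = calcium-response B-score plate-corrected more than 3 library SD below zero, starting fluorescence within 5 deviations, no agonist response on first addition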;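 also: peak minus trough fluorescence over baseline after final BAM8-22 challenge near maximal dose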
Target sequence (Q96LB2 whole entry, looked up): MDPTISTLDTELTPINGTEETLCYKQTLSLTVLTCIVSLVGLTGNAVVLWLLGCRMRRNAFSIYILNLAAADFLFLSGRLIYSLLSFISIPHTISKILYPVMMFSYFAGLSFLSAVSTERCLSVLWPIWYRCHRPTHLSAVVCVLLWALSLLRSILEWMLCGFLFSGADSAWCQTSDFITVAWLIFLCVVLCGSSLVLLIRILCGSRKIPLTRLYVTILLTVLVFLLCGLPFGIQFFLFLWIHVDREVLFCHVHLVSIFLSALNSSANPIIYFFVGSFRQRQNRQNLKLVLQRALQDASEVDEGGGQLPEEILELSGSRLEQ
MrgX1 allo act = positive allosteric modulators of MrgX1, primary screen, HEK293 cells, Fluo-4 calcium flux; B-score at 10 µM; 0.63% of 310,000 active; FDSS; stronger effect = higher value;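 active = plate-corrected calcium response at least 3 library SD above typical, normal starting fluorescence, not activating the receptor alone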;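 also: compound read alongside a low EC10 to EC30 dose of BAM8-22 agonist; peak minus trough fluorescence over baseline measured at the second addition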
MrgX1 ag = agonists of human MrgX1 receptor, primary screen, HEK293 cells, Fluo-4 calcium flux; Mas-related G-protein coupled receptor member X1 (Homo sapiens), Q96LB2; Fluo-4 calcium fluorescence, agonist mode; stronger effect = higher value; B-score at 10 µM; 0.44% of 310,000 active; AID 588627, 2011;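 active = calcium response B-score plate-corrected fluorescence ratio at least 3 library SD, with starting fluorescence B-score inside 5 SD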
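Material: MrgX1-expressing HEK293 cells / Dosing: compound as first of three additions / Incubation: overnight seeding, then 1 h dark dye loading / Signal: Fluo-4 NW calcium fluorescence / Evaluation: B-scored fluorescence response ratio / Benchmarks: positive and negative control wells on each plate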
MrgX1 ant reconf = MrgX1 receptor antagonists, duplicate retest, confirmation, HEK293 cells, Fluo-4 calcium flux | remaining BAM8-22 calcium response % of control (stronger effect = lower value), % at 10 µM | AID 602420, 2012 | 19% of 2,300 active | shares compounds with MrgX1 antag | BAM8-22 calcium flux; stronger effect = lower value;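 active = remaining agonist calcium response no higher than 100% minus 3 SD of agonist-only control wells, with starting fluorescence near control levels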;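 also: agonist BAM8-22 given at a near maximal EC90 to ECmax level; peak minus minimum fluorescence divided by baseline after agonist addition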
HEK293 Ca flux = nonspecific calcium signal in parental HEK293, confirmation, counter-screen for MrgX1 antagonist project, parental HEK293 cells, Fluo-4 calcium flux | shares compounds with MrgX1 antag | Fluo-4 calcium fluorescence, FDSS | fluorescence ratio F(max-min)/F0 at 10 µM | 2% of 4,000 active;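 active = duplicate-averaged calcium fluorescence ratio at least three times the standard deviation of buffer wells, a nonspecific response in parental cells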
HEK293 Ca counter = calcium response in parental HEK293 cells, primary screen, counter-screen for MrgX1 allosteric activator project, cell-based, Fluo-4 calcium flux, duplicate. shares compounds with MrgX1 antag. Fluo-4 fluorescence ratio; stronger effect = higher value. fluorescence ratio F(max-min)/F0 at 10 µM. 0.4% of 4,000 active;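 active = calcium fluorescence ratio, averaged over duplicates, at least 3 SD of the buffer-well ratio, meaning a nonspecific response in receptor-free cells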;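 also: untransfected parental HEK293 lacking MrgX1 used as counterscreen for MrgX1 allosteric activators; fluorescence change taken during the second addition on a kinetic imager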
HEK293 Ca cntr2 = calcium response in parental HEK293 cells, primary screen, counter-screen for MrgX1 agonist project, cell-based, Fluo-4 calcium flux, duplicate, agonist mode. Fluo-4 calcium fluorescence (FDSS); stronger effect = higher value. shares compounds with MrgX1 antag. fluorescence ratio F(max-min)/F0 at 10 µM. 8.7% of 4,000 active;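 active = calcium fluorescence ratio at least three times the spread of buffer wells, meaning a non-specific response in parental cells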
An asterisk follows results filed as active; i = inactive; / = no result given. Compounds with a hit are over-represented: about 3.5% of the library has one in this group of screens.

SMILES	RGS4 act	RGS4 block	MrgX1 antag	MrgX1 allo act	MrgX1 ag	MrgX1 ant reconf	HEK293 Ca flux	HEK293 Ca counter	HEK293 Ca cntr2
Cc1ccc(CNc2cnccn2)cc1	i	i	-6.1*	i	i	i	i	i	i
COC(=O)CCC(=O)Nc1cccc(Cl)c1	i	i	-5.4*	i	i	84%*	i	i	i
CCC(CC)c1nnc(NC(=O)c2cc(C(=O)OC)cc([N+](=O)[O-])c2)s1	i	i	i	i	i	/	/	/	/
CN(C)S(=O)(=O)c1ccc(C(=O)Nc2ccc(S(=O)(=O)NC3=NCCCCC3)cc2)cc1	i	i	-7.5*	i	i	i	i	i	i
CNCCCOc1ccc2c(c1)CCC2	i	i	-5*	i	i	i	i	i	i
Fc1ccc(C2N(c3ccccc3)C(=S)N3CCCN23)cc1 (stereo unspecified)	i	i	i	i	i	/	/	/	/
CCOC(=O)c1cnn(-c2ccc(C)cc2)c1N	i	i	-4.7*	i	i	i	i	i	i
O=C(Nc1ccc2c(c1)CCC2)C1COc2ccccc2O1 (stereo unspecified)	/	/	i	i	i	/	/	/	/
COC(=O)c1ccc(NC(=O)CSc2ccccc2)cc1	i	i	-5.9*	i	i	i	i	i	i
CCOc1ccc(C(=O)N2CCN(c3ccccn3)CC2)cc1OCC	i	i	-4.8*	i	i	i	i	i	68*
COc1cc(NC(=O)COc2cc(O)c3c(c2)OC(C)(C)CC3=O)cc(OC)c1OC	i	i	-5*	i	i	51%*	i	i	i
COc1ccc(NC(=O)CN(C)C(=O)c2ccc(-c3cccc(C(F)(F)F)c3)o2)cc1	i	i	i	i	i	/	/	/	/
O=C(NCCO)c1ccc2[nH]c3c(c2c1)CCCC3	i	i	-6.5*	i	i	i	i	i	i
CCSc1nnc(-c2ccncc2)n1Cc1ccccc1	i	i	-6.5*	i	i	i	i	i	i
CC(C)C(=O)Nc1cc(C(F)(F)F)ccc1N1CCOCC1	i	i	-5*	i	i	76%*	i	i	i
CCOC(=O)COc1cc([N+](=O)[O-])cc2cccnc12	i	i	i	i	i	/	/	/	/
CCOc1cc(/C=C2/SC(=S)NC2=O)ccc1OC(=O)c1ccco1	i	i	i	i	i	/	/	/	/
COc1cc2nc(Nc3ccc(F)cc3)nc(N)c2cc1OC	i	i	-6.1*	i	i	66%*	i	i	i
COc1ccc(OCCCC(=O)OCC(=O)NNC(=O)c2ccc([N+](=O)[O-])cc2)cc1	i	i	i	i	i	/	/	/	/
O=C1CC(c2ccccc2)CC(=O)C1CS(=O)(=O)c1ccccc1 (stereo unspecified)	i	i	i	i	i	/	/	/	/
S=c1[nH]nc(-c2cccc(Cl)c2)n1Cc1ccccc1	i	i	i	i	i	/	/	/	/
CS(=O)(=O)c1ccc(CNC(=O)C2(C(F)(F)F)C/C(=C/CCO)CCCO2)cc1 (stereo unspecified)	i	i	-4.8*	i	i	i	i	i	i
Cc1nc2cc(C(=O)NCc3ccc4c(c3)OCO4)ccc2n1-c1ccc(Br)cc1	i	i	-4.8*	i	i	i	i	i	i
COc1ccc(NC(=O)NNC(=O)c2ccc(-c3ccccc3)cc2)cc1	i	i	i	i	i	/	/	/	/
CN(C)CC#CCC(O)(c1ccccc1)c1ccccc1	i	i	i	i	i	/	/	/	/
SMILES	RGS4 act	RGS4 block	MrgX1 antag	MrgX1 allo act	MrgX1 ag	MrgX1 ant reconf	HEK293 Ca flux	HEK293 Ca counter	HEK293 Ca cntr2
COC(=O)c1c(-c2ccc(OC)cc2)oc2ccc(-c3ccc(OC)nc3)cc12	i	i	i	i	i	/	/	/	/
COc1ccc(C(C[N+](=O)[O-])c2c(C)[nH]c3ccccc23)cc1OC (stereo unspecified)	i	i	i	i	i	/	/	/	/
COc1ccc(-c2cc(C(F)(F)F)c3c(N)c(C(=O)NCCSC)sc3n2)cc1	i	i	i	i	i	/	/	/	/
Cc1ccc(N2CCN(S(=O)(=O)c3ccc4c(c3)n(C)c(=O)c(=O)n4C)CC2C)cc1 (stereo unspecified)	i	i	i	i	i	/	/	/	/
COc1c(OC(C)=O)c(=O)n2c3ccccc3c3ccnc1c32	i	i	i	i	i	/	/	/	/
CC(=O)c1c[nH]c2ccc(C)cc2c1=O	i	i	-4.9*	i	i	70%*	i	i	i
CCCCCCCN1CCC(=O)N([C@H](CO)CC(C)C)CC1	i	i	i	i	i	/	/	/	/
C=CCS(=O)(=O)N1CCCC(Cc2ccccc2C)(C(=O)OCC)C1 (stereo unspecified)	i	i	i	i	i	/	/	/	/
COc1ccc(-c2csc(NC(=O)c3ccccc3NS(=O)(=O)c3ccc(F)c(F)c3)n2)cc1	i	i	-6.5*	i	i	63%*	i	i	51*
CCOc1cc(N2CCOCC2)c(OCC)cc1NC(=O)[C@H](C)NC(=O)c1ccco1	i	i	i	i	i	/	/	/	/
